Source: ChEMBL document CHEMBL1132241, “Novel multidrug resistance reversal agents” (J Med Chem, 1999)

Experiments:
[1] = Partition coefficient (logP); format: physicochemical; conditions: octanol/water
Mus musculus [2] = test: Percent increase in mean life span relative to treatment with an equivalent dose of vincristine alone at 6.3 mg/kg in mice with vincristine-resistantmurine leukemia P388/VCR cells; format: functional
In short: (§1)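 CDF1 mice were implanted ip with 1 × 10^6 P388/VCR cells. Agent and 0.2 mg/kg vincristine were given simultaneously ip once daily, days 1–7. Mean survival over up to 30 days was compared with vincristine alone at an equivalent dose, giving % increase in life span. Student t-test was applied to mean survival time.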

Mus musculus [3] = test: Percent increase in mean life span in mice infected with leukemia P388/VCR, at 6.3 mg/Kg dose; format: functional
In short: (§2)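 CDF1 mice (groups of 10–15) were implanted ip with 1 × 10^6 P388/VCR cells. Agent plus 0.2 mg/kg vincristine were given together ip once daily on days 1–7, starting 1 day post-implant, in cremophor/ethanol or propylene glycol/ethanol vehicle. Survival was recorded to 30 days. Result is the % increase in mean life span versus placebo control.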

Mus musculus [4] = test: Percent increase in mean life span when 0.2 mg/kg vincristine was administered ip once daily on days 1-7, in mice infected with leukemia P388/VCR; format: functional; parameters: concentration or dose not given beside the values; conditions: route intraperitoneal
In short: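 CDF1 mice bearing ip P388/VCR (1 × 10^6 cells) received 0.2 mg/kg vincristine ip once daily on days 1–7. Mean survival to 30 days was expressed as % increase in life span relative to placebo control.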

Mus musculus [5] = test: Relative tumor growth inhibition against human epidermoid carcinoma KB/8.5 implanted subcutaneously only in mice at 8 mg/kg (DOX); format: functional; conditions: route subcutaneous
In short: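 KB/8.5 cells grown in RPMI 1640 with 5% fetal calf serum plus colchicine (10 ng/mL), which was removed for two passages. 8 × 10^6 cells were then implanted sc in athymic nude mice. At 100-300 mg tumor mass, mice were grouped 5-10/group. Doxorubicin was given as a single iv dose (8 mg/kg). Tumor mass was measured on day 14, and relative growth was compared with saline control.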

Mus musculus [6] = test: Percent tumor growth inhibition against human epidermoid carcinoma KB/8.5 implanted subcutaneously in mice at 100 mg/kg of compound along with 8 mg/kg (DOX ) was determined; format: functional
In short: (§3)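 Athymic nude mice bearing sc KB/8.5 tumors (8×10^6 cells, colchicine withdrawn for two passages), grouped at 100–300 mg tumor mass, 5–10 mice/group. Doxorubicin 8 mg/kg given once iv; reversal agent or placebo given sc 2 h before and 2 h after. Tumor mass on day 14 used for relative tumor growth versus doxorubicin alone; Student t-test on log RTG.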

[7] = (§4) In vitro concentration at which 50% of human colon carcinoma cells (S1-B1-20) resistant to bisantrene have survived; format: ADME, cell-based, S1B1-20; conditions: S1-B1-20 human colon carcinoma cells resistant to bisantrene, read-out: LD50 (the source's name)
In short: (§5)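 S1-B1-20 cells (LS 174 T-derived S1 clone selected in bisantrene over 12–16 weeks), trypsinized, 20 000 cells/well. Test agent alone in DMSO (≤0.1% final), 0.1–80 µM, 3 days at 37 °C, 7% CO2. Survival by sulforhodamine B read at 540 nm versus untreated cells. Two to four measurement sets were made, and the value is the concentration giving 50% survival from a best-fit curve.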

S1B1-20 [8] = test: In vitro concentration required to inhibit tumor activity on subclone of human colon carcinoma cells (S1-B1-20) resistant to bisantrene; format: functional, cell-based
In short: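 S1-B1-20 cells (S1 clone of LS 174 T, selected in bisantrene over 12–16 weeks) plated at 20 000 cells/well with or without 20 μM bisantrene, plus test agent 0.1–80 μM from DMSO stock (final DMSO ≤0.1%). 3 days, 37 °C, 7% CO2. Survival by sulforhodamine B at 540 nm. IC50 from best-fit curve of difference score (survival alone minus survival with bisantrene) at 50; 2–4 sets of measurements.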

Mus musculus [9] = test: Percent increase in mean life span relative to treatment with an equivalent dose of vincristine alone at 25 mg/kg in mice with vincristine-resistantmurine leukemia P388/VCR cells; format: functional; in short: as §1
Mus musculus [10] = test: Percent increase in mean life span in mice infected with leukemia P388/VCR, at 25 mg/Kg dose; format: functional; in short: as §2
Mus musculus [11] = test: Percent increase in mean life span relative to treatment with an equivalent dose of vincristine alone at 12.5 mg/kg in mice with vincristine-resistantmurine leukemia P388/VCR cells; format: functional; in short: as §1
Mus musculus [12] = test: Percent increase in mean life span in mice infected with leukemia P388/VCR, at 12.5 mg/Kg dose; format: functional; in short: as §2
S1B1-20 [13] = test: as §4; format: ADME, cell-based; conditions: s1b1-20, read-out: LD50 (the source's name); in short: as §5
Mus musculus [14] = test: Percent tumor growth inhibition against human epidermoid carcinoma KB/8.5 implanted subcutaneously in mice at 50 mg/kg of compound along with 8 mg/kg (DOX ) was determined; format: functional; in short: as §3
Mus musculus [15] = test: Percent increase in mean life span relative to treatment with an equivalent dose of vincristine alone at 50 mg/kg in mice with vincristine-resistantmurine leukemia P388/VCR cells; format: functional; in short: as §1
Mus musculus [16] = test: Percent increase in mean life span in mice infected with leukemia P388/VCR, at 50 mg/Kg dose; format: functional; in short: as §2
Mus musculus [17] = test: Percent tumor growth inhibition against human epidermoid carcinoma KB/8.5 implanted subcutaneously in mice at 25 mg/kg of compound along with 8 mg/kg (DOX ) was determined; format: functional; in short: as §3
Mus musculus [18] = test: Percent tumor growth inhibition obtained for the combination of DOX(8 mg/kg) together with MDR reversal agent versus DOX (8 mg/kg) alone on day 14 at 100 mg/kg dose(in vivo); format: functional; conditions: 336 h, read-out: TGI; in short: as §3
Mus musculus [19] = test: Percent increase in mean life span in mice infected with leukemia P388/VCR, at 100 mg/Kg dose; format: functional
In short: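 CDF1 mice were implanted ip with 1 × 10^6 P388/VCR cells (line passaged in DBA/2 ascites). Agent at 100 mg/kg in Cremophor/ethanol/saline was given ip once daily on days 1–7 without vincristine. Survival was followed to 30 days. Result is the % increase in mean life span versus placebo.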

Row | Structure (SMILES) | logP ([1]; read-out: logP) | ILS (Mus musculus [4]) | Relative tumor growth (Mus musculus [5]) | CC50 [7] | IC50 (S1B1-20 [8]; Homo sapiens, S1B1-20) | CC50 (S1B1-20 [13]) | IC50 (S1B1-20 [8]; s1b1-20) | other results
1 | COc1ccc(C(CCCCCN2CCc3cc(OC)c(OC)cc3C2)Sc2ccc(C)cc2)cc1OC (stereo not given) | 7.42 | 21% | 58 | 16.9 µM | 0.33 µM | – | – | ILS at 6.3 mg/kg (Mus musculus [2]): 13%; ILS at 6.3 mg/kg (Mus musculus [3]): 37%; TGI (Mus musculus [6]): 68%
2 | COc1cc2c(cc1OC)CN(CCCCCCC(Sc1ccccc1)c1ccccc1)CC2 (stereo not given) | 7.99 | 15% | 59 | 24.6 µM | 3.82 µM | – | – | ILS at 25 mg/kg (Mus musculus [9]): 46%; ILS at 25 mg/kg (Mus musculus [10]): 68%; TGI (Mus musculus [6]): 65%
3 | COc1ccc(C(C#N)(CCN2CCc3cc(OC)c(OC)cc3C2)Sc2ccc(C)cc2)cc1OC (stereo not given) | 4.59 | 67% | – | 33.7 µM | 2.3 µM | – | – | ILS at 12.5 mg/kg (Mus musculus [11]): 13%; ILS at 12.5 mg/kg (Mus musculus [12]): 89%
4 | COc1ccc(C(C#N)(CCCCCN2Cc3cc(OC)c(OC)cc3C2)SC2CCCCC2)cc1OC (stereo in doubt; 28c) | – | – | – | – | – | 15 µM | 0.35 µM | –
5 | COc1ccc(C(C#N)(CCCCCN2Cc3cc(OC)c(OC)cc3C2)Sc2ccc(C)cc2)cc1OC (stereo in doubt; 28a) | 5.55 | 15% | 67 | – | – | 22.8 µM | 0.81 µM | ILS at 25 mg/kg (Mus musculus [9]): 41%; ILS at 25 mg/kg (Mus musculus [10]): 63%; TGI (Mus musculus [14]): 65%
6 | COc1ccc(C(C#N)(CCCCCN2CCc3cc(OC)c(OCCn4ccnc4)cc3C2)Sc2ccc(C)cc2)cc1OC (stereo in doubt; 39a) | – | 15% | 67 | – | – | 14.7 µM | 0.69 µM | ILS at 50 mg/kg (Mus musculus [15]): 48%; ILS at 50 mg/kg (Mus musculus [16]): 71%; TGI (Mus musculus [17]): 46%
7 | COc1ccc(C(C#N)(CCCCCN2CCc3cc(OC)c(OCCCl)cc3C2)Sc2ccc(C)cc2)cc1OC (stereo not given) | 6.77 | – | 75 | 16.8 µM | 0.37 µM | – | – | inhibition in vivo at 100 mg/kg (Mus musculus [18]): 64%
8 | COc1ccc(C(C#N)(CCCN2CCc3cc(OC)c(OC)cc3C2)Sc2ccc(C)cc2)cc1OC (stereo not given) | 5.12 | 51% | 39 | 24 µM | 0.46 µM | – | – | ILS at 50 mg/kg (Mus musculus [15]): 15%; ILS at 100 mg/kg (Mus musculus [19]): -3%; ILS at 50 mg/kg (Mus musculus [16]): 73%; TGI (Mus musculus [14]): 63%
9 | COc1ccc(C(C#N)(CCCCCCCCCCCN2CCc3cc(OC)c(OC)cc3C2)Sc2ccc(C)cc2)cc1OC (stereo not given) | – | 24% | 39 | 10.8 µM | 1.74 µM | – | – | logP [1]: 9.35; ILS at 25 mg/kg (Mus musculus [9]): 14%; ILS at 25 mg/kg (Mus musculus [10]): 42%; TGI (Mus musculus [14]): 61%
10 | COc1ccc(C(C#N)(CCCCCCCCN2CCc3cc(OC)c(OC)cc3C2)Sc2ccc(C)cc2)cc1OC (stereo not given) | 7.76 | 24% | – | 11.6 µM | 0.36 µM | – | – | ILS at 6.3 mg/kg (Mus musculus [2]): 8%; ILS at 6.3 mg/kg (Mus musculus [3]): 34%
11 | COC(=O)C(CCCN1CCc2cc(OC)c(OC)cc2C1)(Sc1ccc(C)cc1)c1ccc(OC)c(OC)c1 (stereo not given) | 5.54 | 13% | – | 32.8 µM | 1.47 µM | – | – | ILS at 50 mg/kg (Mus musculus [15]): 11%; ILS at 50 mg/kg (Mus musculus [16]): 25%
12 | COc1ccc(C(C#N)(CCCCCCN2CCc3cc(OC)c(OC)cc3C2)Sc2ccc(C)cc2)cc1OC (stereo not given) | 6.71 | 37% | – | 13.5 µM | 0.3 µM | – | – | ILS at 12.5 mg/kg (Mus musculus [11]): 23%; ILS at 12.5 mg/kg (Mus musculus [12]): 68%
13 | COc1ccc(C(C#N)(CCCCCN2CCc3cc(OC)c(OC)cc3C2)Sc2ccc(C)cc2)cc1OC (stereo not given) | 6.18 | 37% | 69 | 13.6 µM | 0.37 µM | – | – | ILS at 12.5 mg/kg (Mus musculus [11]): 33%; ILS at 100 mg/kg (Mus musculus [19]): -4%; ILS at 12.5 mg/kg (Mus musculus [12]): 83%; TGI (Mus musculus [14]): 59%
14 | COc1cc2c(cc1OC)CN(CCCCCCC(Sc1ccc(C)cc1)c1ccc(OC)c(OCCn3ccnc3)c1)CC2 (stereo in doubt; 47) | – | – | – | – | – | 5.64 µM | 0.29 µM | Relative tumor growth (Mus musculus [5]; 8 mg/kg): 80; TGI (Mus musculus [6]): 56%
15 | COc1ccc2c(c1)CCN(CCCCCC(C#N)(Sc1ccc(C)cc1)c1ccc(OC)c(OC)c1)C2 (stereo not given) | 6.64 | 26% | – | 15.7 µM | 1.92 µM | – | – | ILS at 12.5 mg/kg (Mus musculus [11]): 24%; ILS at 12.5 mg/kg (Mus musculus [12]): 56%
16 | COc1ccc(C(C#N)(CCCCCN2Cc3cc(OC)c(OC)cc3C2)Sc2ccc(C)cc2)cc1OC (stereo in doubt; 44) | – | – | – | – | – | 11.4 µM | 0.26 µM | –
